Experimental data: ChEMBL document CHEMBL3232958, “Antiproliferative and uncoupling effects of delocalized, lipophilic, cationic gallic acid derivatives on cancer cell lines. Validation in vivo in singenic mice” (J Med Chem, 2014)
Calls of active or inactive are those of the source. The calls are words filed in the database; no cut-off is given here.

Experiments:
[1] = tested on: CCRF-CEM; experiment: Cytotoxicity against human CCRF-CEM cells after 48 hrs by neutral red assay; assay type: functional, cell-based
Summary of the method: (§1)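 Neutral red uptake after 48 h exposure at 37 °C, 5% CO2. Seeding: 1 × 10^5 cells/mL for TA3, TA3-MTX-R and CCRF-CEM; 4 × 10^4 cells/mL for MM3MG. Dye at 100 μg/mL for 2 h, then ethanol/acetic acid extraction and absorbance at 540 nm. IC50 from variable-slope sigmoidal dose–response fit; at least three independent experiments in triplicate, mean ± SEM.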

[2] = Cytotoxicity against mouse multidrug-resistant TA3-MTX-R cells after 48 hrs by neutral red assay; assay type: functional, cell-based; summary of the method: as §1
[3] = Cytotoxicity against mouse TA3/Ha cells after 48 hrs by neutral red assay; assay type: functional, cell-based; summary of the method: as §1
[4] = Cytotoxicity against mouse MM3MG cells after 48 hrs by neutral red assay; assay type: cell-based; summary of the method: as §1
[5] = tested on: TA3/Ha; experiment: Induction of NAD(P)H oxidation in mouse TA3/Ha cells assessed as reduction of NAD(P)H/NAD(P)+ ratio at 12 uM by spectrofluorometer analysis; assay type: functional, cell-based
Summary of the method: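 Intact TA3 tumour cells, 2.5 mg protein/mL, in PBS pH 7.4 with 2.5 mM glutamine as substrate. Stirred and thermostatted at 25 °C. NAD(P)H autofluorescence (ex 340, em 420 nm) recorded as a time course by spectrofluorometer. Rotenone, FCCP or cation added during the trace.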

[6] = Uncoupling respiration effect in mouse TA3/Ha cells after 2 mins by polarographic analysis in presence of FCCP; assay type: functional
Summary of the method: (§2)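 Polarographic respiration of digitonin-permeabilized cells (0.013 μg/mg protein; 2.5 mg protein/mL) in PBS pH 7.4 with 10 mM succinate and 1 μg/mL oligomycin. Cations added in 3 μL DMSO. Atractyloside 5 nmol/mg protein was added before succinate. FCCP added at the end: 0.15 μM for TA3, 0.25 μM for TA3-MTX-R. Slope and K0.5 taken from log–log linear regression; at least three experiments.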

[7] = tested on: TA3/Ha; experiment: Induction of mitochondrial swelling in mouse TA3/Ha cell mitochondria at 0.15 mM by UV/vis spectrophotometer analysis in presence of N-ethylmaleimide; assay type: functional
Summary of the method: (§3)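 Same swelling set-up with TA3/Ha mitochondria at 0.15 mM cation, in the presence of NEM, DTT or NAC. Mean ± SEM of at least three experiments, ANOVA with Bonferroni test.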

[8] = tested on: TA3-MTX-R; experiment: Induction of mitochondrial swelling in mouse TA3-MTX-R cell mitochondria at 0.15 mM by UV/vis spectrophotometer analysis in presence of N-acetylcysteine; assay type: functional
[9] = tested on: TA3/Ha; experiment: Induction of NAD(P)H oxidation in mouse TA3/Ha cells assessed as reduction of NAD(P)H/NAD(P)+ ratio at 2.5 mg of protein/mL by spectrofluorometer analysis; assay type: functional, cell-based
Summary of the method: (§4)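 NAD(P)H autofluorescence (ex 340, em 420 nm) at 25 °C with stirring. Medium: PBS pH 7.4, 2.5 mM glutamine, TA3 cells at 2.5 mg protein/mL. Rotenone (12 μM), FCCP (6 μM) or test cation added during the time course.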

[10] = tested on: TA3/Ha; experiment: Induction of apoptosis in mouse TA3/Ha cells assessed as early stage apoptotic cells at 0.5 uM after 24 to 48 hrs using annexin V/propidium iodide staining by flow cytometry; assay type: functional, cell-based
Summary of the method: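 Annexin V-FITC/PI flow cytometry on 1 × 10^5 cells/mL treated for 24 and 48 h at 37 °C, 5% CO2. 5 min staining at room temperature; 5000 events recorded. Early apoptosis scored as annexin V+/PI−. Staurosporine 10 μM as positive control; at least three experiments, ANOVA with Bonferroni test.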

[11] = tested on: TA3/Ha (Mus musculus); experiment: Induction of mitochondrial swelling in mouse TA3/Ha cell mitochondria at 0.15 mM by UV/vis spectrophotometer analysis in presence of cyclosporine-A
[12] = tested on: TA3/Ha; experiment: Antitumor activity against mouse TA3/Ha cells allografted in CAF1-Jax mouse syngenic model assessed as increase of host survival at 10 mg/kg, ip administered every 48 hrs of 30 days; assay type: functional, organism-based; parameters: dose 10 mg/kg
[13] = Toxicity in mouse TA3/Ha cells assessed as cell membrane integrity after 24 hrs using propidium iodide by flow cytometry; assay type: cell-based; conditions: 2 to 4 h, in the assay text read “after 2 to 4 hrs” for “after 24 hrs”
Summary of the method: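 Membrane integrity by PI uptake on flow cytometry. Cells were seeded, grown for 24 h at 37 °C, 5% CO2, then given fresh medium with cation for 2 and 4 h before PI was added. Mean ± SEM of at least three experiments.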

[14] = Cell cycle arrest in mouse TA3/Ha cells assessed as accumulation at G0/G1 phase at 0.1 to 5 uM after 24 hrs; assay type: functional, cell-based
[15] = tested on: TA3/Ha; experiment: Induction of mitochondrial swelling in mouse TA3/Ha cell mitochondria at 0.15 mM by UV/vis spectrophotometer analysis in presence of dithiothreitol; assay type: functional; summary of the method: as §3
[16] = tested on: TA3/Ha; experiment: Induction of NAD(P)H oxidation in mouse TA3/Ha cells assessed as reduction of NAD(P)H/NAD(P)+ ratio by spectrofluorometer analysis; assay type: functional, cell-based; summary of the method: as §4
[17] = tested on: TA3-MTX-R; experiment: Induction of mitochondrial swelling in mouse TA3-MTX-R cell mitochondria at 0.05 to 0.20 mM by UV/vis spectrophotometer analysis; assay type: functional
[18] = Ratio of IC50 for mouse MM3MG cells to IC50 for mouse TA3/Ha cells
Summary of the method: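 Ratio of 48 h neutral red IC50 values. MM3MG seeded at 4 × 10^4 cells/mL, TA3 at 1 × 10^5 cells/mL. Each IC50 from a variable-slope sigmoidal fit of at least three independent experiments.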

[19] = tested on: TA3/Ha; experiment: Decrease of mitochondrial transmembrane potential in mouse TA3/Ha cell mitochondria at 0.5 uM after 5 mins by safranin staining; assay type: functional
Summary of the method: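 Safranin (20 μM) absorbance change at 511–533 nm in isolated mitochondria (1.0 mg/mL) in sucrose/KCl/Hepes pH 7.4 buffer with EGTA and phosphate. Baseline 5 min, then 2 mM glutamate + 2 mM malate for 5 min, then cation added. Mean ± SD of at least three experiments.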

[20] = tested on: TA3/Ha; experiment: Decrease of mitochondrial transmembrane potential in mouse TA3/Ha cell mitochondria at 0.5 uM after 5 mins by JC-1 staining; assay type: functional
[21] = tested on: TA3/Ha; experiment: Decrease of mitochondrial transmembrane potential in mouse TA3/Ha cell mitochondria at 0.5 uM after 5 mins by JC-1 staining in presence of ADP; assay type: functional
[22] = tested on: TA3/Ha (Mus musculus); experiment: Induction of mitochondrial swelling in mouse TA3/Ha cell mitochondria at 0.15 mM by UV/vis spectrophotometer analysis in presence of N-ethylmaleimide
[23] = Uncoupling respiration effect in mouse TA3-MTX-R cells after 2 mins by polarographic analysis in presence of atractyloside; assay type: functional; summary of the method: as §2
[24] = tested on: TA3/Ha (Mus musculus); experiment: Induction of mitochondrial swelling in mouse TA3/Ha cell mitochondria at 0.15 mM by UV/vis spectrophotometer analysis in presence of dithiothreitol
[25] = tested on: TA3/Ha; experiment: Induction of mitochondrial swelling in mouse TA3/Ha cell mitochondria at 0.15 mM by UV/vis spectrophotometer analysis in presence of N-acetylcysteine; assay type: functional; summary of the method: as §3
[26] = tested on: TA3/Ha; experiment: Reduction of ATP level in mouse TA3/Ha cells after 2 hrs by CellTiter-Glo luminescent assay; assay type: functional, cell-based
Summary of the method: (§5)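 CellTiter-Glo luminescence on 2 × 10^5 cells/mL incubated with cation for 2 h. Aliquot held 10 min at room temperature in the dark before reading; at least three experiments.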

[27] = tested on: TA3/Ha; experiment: Induction of mitochondrial swelling in mouse TA3/Ha cell mitochondria at 0.05 to 0.20 mM by UV/vis spectrophotometer analysis; assay type: functional
[28] = Uncoupling respiration effect in mouse TA3/Ha cells after 2 mins by polarographic analysis in presence of atractyloside; assay type: functional; summary of the method: as §2
[29] = tested on: Mus musculus; experiment: Toxicity in mouse TA3/Ha cells allografted CAF1-Jax mouse syngenic model at 10 mg/kg, ip administered every 48 hrs of 30 days; assay type: organism-based; parameters: dose 10 mg/kg, route intraperitoneal; conditions: in vivo
Summary of the method: (§6)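 Adult male CAF1-Jax mice; 1.0 × 10^6 TA3/Ha cells in 0.1 mL 0.9% NaCl injected subcutaneously into the back. 10 mg/kg given ip every 48 h for 30 days to groups of six mice; controls received vehicle. Tumor diameters measured three times weekly; volume = (max diameter)(min diameter)²/2. Two independent experiments.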

[30] = tested on: TA3/Ha; experiment: Induction of mitochondrial swelling in mouse TA3/Ha cell mitochondria at 0.15 mM by UV/vis spectrophotometer analysis in presence of cyclosporine-A; assay type: functional
Summary of the method: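 Same swelling set-up with TA3/Ha mitochondria (0.5 mg/mL, KCl/Tris pH 7.4, glutamate/malate) at 0.15 mM cation, with increasing cyclosporine concentrations.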

[31] = tested on: TA3/Ha; experiment: Reduction of ATP level in mouse TA3/Ha cells at 1 to 20 uM after 2 hrs by CellTiter-Glo luminescent assay; assay type: functional, cell-based; summary of the method: as §5
[32] = tested on: TA3/Ha; experiment: Antitumor activity against mouse TA3/Ha cells allografted in CAF1-Jax mouse syngenic model assessed as inhibition of tumor growth at 10 mg/kg, ip administered every 48 hrs of 30 days; assay type: functional, organism-based; parameters: dose 10 mg/kg; summary of the method: as §6
[33] = tested on: TA3/Ha; experiment: Induction of apoptosis in mouse TA3/Ha cells assessed as caspase 3 activation at 0.5 uM after 24 hrs by Western blot analysis; assay type: functional, cell-based
Summary of the method: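 Caspase 3 measured by Western blot. RIPA lysates, 50 μg protein run on 12% SDS–PAGE. Anti-caspase 3 (1:1000) and tubulin loading control (1:10000) overnight at 4 °C; HRP secondary for 2 h. ECL detection and densitometry.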

[34] = Uncoupling respiration effect in mouse TA3-MTX-R cells after 2 mins by polarographic analysis in presence of FCCP; assay type: functional; summary of the method: as §2
[35] = tested on: TA3/Ha; experiment: Cytotoxicity against mouse TA3/Ha cells up to 24 hrs by lactate dehydrogenase assay; assay type: functional, cell-based
Summary of the method: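 LDH release measured with a kit on 2 × 10^5 cells/mL incubated at 37 °C, 5% CO2, 90% humidity. Supernatant taken after centrifugation at 600g for 3 min, then 30 min with reaction mix at room temperature; absorbance read at 450 nm.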

## c1ccc(P(c2ccccc2)c2ccccc2)cc1
[1]
  IC50: 184 µM
[2]
  IC50: > 200 µM
[3]
  IC50: 190 µM
[4]
  IC50: > 200 µM

## O=C(O)c1cc(O)c(O)c(O)c1 [GALLIC ACID]
[1]
  IC50: > 200 µM
[2]
  IC50: 160 µM
[3]
  IC50: 163 µM
[4]
  IC50: > 200 µM

## C=C(C)[C@H]1Cc2c(ccc3c2O[C@@H]2COc4cc(OC)c(OC)cc4[C@@H]2C3=O)O1
[5]
  Activity: Active

## O=C(OCCCCCCCCCC[P+](c1ccccc1)(c1ccccc1)c1ccccc1)c1cc(O)c(O)c(O)c1.[Br-]
[6]
  K0.5: 1.21 µM
[7]
  Activity: inactive
[8]
  Activity: Active
[9]
  Activity: Active
[10]
  Activity: Active
[11]
  Activity: Active
[12]
  Activity: Active
[13]
  Activity: Non-toxic
[14]
  Activity: Active
[15]
  Activity: inactive
[16]
  Activity: Dose-dependent effect
[17]
  Activity: Active
[18]
  Ratio IC50: 17
[19]
  Activity: Active
[20]
  Activity: Active
[21]
  Activity: Active
[22]
  Activity: inactive
[23]
  K0.5: 5.24 ×10⁻⁵ M
[24]
  Activity: inactive
[25]
  Activity: inactive
[26]
  Activity: Dose-dependent effect
[1]
  IC50: 1.65 µM
[27]
  Activity: Active
[28]
  K0.5: 4.29 ×10⁻⁵ M
[29]
  Activity: Non-toxic
[2]
  IC50: 0.38 µM
[30]
  Activity: Active
[31]
  Activity: Active
[32]
  TGI: Active
[3]
  IC50: 0.4 µM
[33]
  Activity: Active
[34]
  K0.5: 1.8 ×10⁻⁵ M
[35]
  Activity: Active
[4]
  IC50: 7.1 µM

## CCCCCCCCCCCCOC(=O)c1cc(O)c(O)c(O)c1 [DODECYL GALLATE]
[1]
  IC50: 15.5 µM
[2]
  IC50: 3 µM
[3]
  IC50: 7.06 µM
[4]
  IC50: 30 µM
